≈ marks a conversion by molar mass, not a printed value. Calls of active or inactive are those of the source. The calls are words filed in the database; no cut-off is given here.
Experiments:
[1] = tested on: Staphylococcus aureus; test: Antimicrobial activity against Staphylococcus aureus CB190 by broth microdilution method; assay type: functional
[2] = tested on: Staphylococcus aureus; test: Antimicrobial activity against Staphylococcus aureus CB811 harboring quinolone-resistant gyrA S84L mutant gene by broth microdilution method; assay type: functional
In short: (§1)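 CLSI broth microdilution MIC in cation-adjusted Mueller-Hinton (MHII) broth supplemented with 0.002% (vol/vol) polysorbate 80, included to limit compound loss to plastic surfaces.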

[3] = tested on: Staphylococcus aureus; test: Antimicrobial activity against Staphylococcus aureus CB808 harboring quinolone-resistant parC S80F mutant gene by broth microdilution method; assay type: functional; in short: as §1
[4] = tested on: Staphylococcus aureus; test: Antimicrobial activity against Staphylococcus aureus CB814 harboring fluoroquinolone-resistant gyrA S84L and parC S80F mutant genes by broth microdilution method; assay type: functional; in short: as §1
[5] = tested on: Staphylococcus aureus; test: Antimicrobial activity against Staphylococcus aureus CB370 harboring rifampin-resistant rpoB H481Y mutant gene by broth microdilution method; assay type: functional; in short: as §1
[6] = tested on: Staphylococcus aureus; test: Antimicrobial activity against Staphylococcus aureus CB812 harboring rpo B H481Y and gyrA S84L mutant genes by broth microdilution method; assay type: functional; in short: as §1
[7] = tested on: Staphylococcus aureus; test: Antimicrobial activity against Staphylococcus aureus CB809 harboring rpoB H481Y and parC S80F mutant genes by broth microdilution method
[8] = tested on: Staphylococcus aureus; test: Antimicrobial activity against Staphylococcus aureus CB815 harboring rpoB H481Y, gyrA S84L and parC S80F mutant genes by broth microdilution method
[9] = tested on: Staphylococcus aureus; test: Antimicrobial activity against Staphylococcus aureus CB1884; assay type: functional
[10] = tested on: Staphylococcus aureus; test: Antimicrobial activity against Staphylococcus aureus CB1887 harboring rpoB R484H, L520 deficient gyrA, […], R236 duplicated parC and parC H103Y mutant genes selected after ABT-719 exposure for 20 days; assay type: functional; settings: CB1887, 480 h
[11] = tested on: Staphylococcus aureus; test: Antimicrobial activity against Staphylococcus aureus CB370 harboring rpoB H481Y mutant gene; assay type: functional
[12] = tested on: Staphylococcus aureus; test: Antimicrobial activity against Staphylococcus aureus CB1952 harboring rpoB S486L, gyrA […], gyrA E88Q, gyrA G532S, parC S80F, parC E84L mutant genes selected after CBR-2092 exposure for 21 days; assay type: functional; settings: CB1952, 504 h
[13] = tested on: Staphylococcus aureus; test: Antimicrobial activity against Staphylococcus aureus CB1953 harboring rpoB H481Y, gyrA S84L, gyrA V598I, parC S80F, parC R570H mutant genes selected after CBR-2092 exposure for 7 days; assay type: functional; settings: CB1953, 168 h
[14] = tested on: Staphylococcus aureus; test: Antimicrobial activity against Staphylococcus aureus CB1954 harboring rpoB H481Y, gyrA S84L, K809 deficient gyrA, parC S80F, parC A523D mutant genes selected after CBR-2092 exposure for 7 days; assay type: functional; settings: CB1954, 168 h; in short: as §1
[15] = tested on: Staphylococcus aureus; test: Activity at Staphylococcus aureus wild-type DNA topoisomerase 4 subunit ParC
In short: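 Recombinant S. aureus topoisomerase IV (wild-type ParC with ParE; specific activity 25 to 30 U per μg). Stopped with SDS/proteinase K. Linear DNA quantified on gel; CC50 is the mean of two or more assays.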

[16] = tested on: Staphylococcus aureus; test: Activity at Staphylococcus aureus DNA topoisomerase 4 subunit ParC S80F mutant
[17] = tested on: Staphylococcus aureus; test: Activity at Staphylococcus aureus wild-type GyrA
In short: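 Recombinant S. aureus gyrase (wild-type GyrA with His-tagged GyrB; 250 U per μg). SDS/proteinase K stop. Gel quantitation of linear cleavage product gave CC50, the mean of two or more assays.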

[18] = tested on: DNA gyrase subunit A (Staphylococcus aureus), P20831 [S84L]; test: Activity at Staphylococcus aureus wild-type GyrA S84L mutant
[19] = tested on: Staphylococcus aureus; test: Inhibition of DNA synthesis in Staphylococcus aureus CB190 assessed as decrease in [methyl-3H]thymidine incorporation at 2 ug/ml; assay type: functional, organism-based
[20] = tested on: Staphylococcus aureus; test: Inhibition of RNA synthesis in Staphylococcus aureus CB190 assessed as decrease in [5,6-3H]uridine incorporation at 2 ug/ml; assay type: functional, organism-based
[21] = tested on: Staphylococcus aureus; test: Inhibition of protein synthesis in Staphylococcus aureus CB190 assessed as decrease in L-[3,4,5-3H]leucine incorporation at 2 ug/ml; assay type: functional, organism-based
[22] = tested on: Staphylococcus aureus; test: Inhibition of cell wall synthesis in Staphylococcus aureus CB190 assessed as decrease in [2,3-3H]D-alanine incorporation at 2 ug/ml; assay type: functional, organism-based
[23] = tested on: Staphylococcus aureus; test: Inhibition of DNA synthesis in rifamycin-resistant Staphylococcus aureus CB370 harboring rpoB H481Y mutant gene assessed as decrease in [methyl-3H]thymidine incorporation at 2 ug/ml; assay type: functional, organism-based
In short: (§2)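 Macromolecular synthesis time course in S. aureus, measuring incorporation of [methyl-3H]thymidine (DNA), [5,6-3H]uridine (RNA) or [2,3-3H]D-alanine (cell wall). At each time point, incorporation is expressed as percent of the DMSO-treated control culture. Incorporation at time zero is set to 100%.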

[24] = tested on: Staphylococcus aureus; test: Inhibition of DNA synthesis in quinolone-resistant Staphylococcus aureus CB814 harboring gyrA S84L and parC S80F mutant genes assessed as [methyl-3H]thymidine incorporation at 2 ug/ml; assay type: functional, organism-based; in short: as §2
[25] = tested on: Staphylococcus aureus; test: Inhibition of RNA synthesis in quinolone-resistant Staphylococcus aureus CB814 harboring gyrA S84L and parC S80F mutant genes assessed as [5,6-3H]uridine incorporation at 2 ug/ml; assay type: functional, organism-based; in short: as §2
[26] = tested on: Staphylococcus aureus; test: Inhibition of protein synthesis in quinolone-resistant Staphylococcus aureus CB814 harboring gyrA S84L and parC S80F mutant genes assessed as L-[3,4,5-3H]leucine incorporation at 2 ug/ml; assay type: functional, organism-based
In short: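 Time-course radiolabel incorporation in S. aureus cultures with test agent. Precursors: [methyl-3H]thymidine (DNA), [5,6-3H]uridine (RNA), L-[3,4,5-3H]leucine (protein), [2,3-3H]D-alanine (cell wall). At each time point, incorporation with agent is expressed relative to the DMSO-treated control culture as percent incorporation. Time-zero incorporation is set to 100%.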

[27] = tested on: Staphylococcus aureus; test: Inhibition of cell wall synthesis in quinolone-resistant Staphylococcus aureus CB814 harboring gyrA S84L and parC S80F mutant genes assessed as [2,3-3H]D-alanine incorporation at 2 ug/ml; assay type: functional, organism-based; in short: as §2
[28] = tested on: Staphylococcus aureus; test: Antimicrobial activity against rifampin-sensitive Staphylococcus aureus CB190 by broth microdilution method; assay type: functional; in short: as §1
[29] = tested on: Staphylococcus aureus; test: Antimicrobial activity against rifampin-sensitive Staphylococcus aureus CB190 harboring rpoB H481Y mutant gene by broth microdilution method; assay type: functional; in short: as §1
[30] = tested on: Staphylococcus aureus; test: Antimicrobial activity against rifampin-sensitive Staphylococcus aureus CB190 harboring rpoB Q468L mutant gene by broth microdilution method; assay type: functional; in short: as §1
[31] = tested on: Staphylococcus aureus; test: Antimicrobial activity against rifampin-sensitive Staphylococcus aureus CB190 harboring rpoB Q468K mutant gene by broth microdilution method; assay type: functional; in short: as §1
[32] = tested on: Staphylococcus aureus; test: Antimicrobial activity against rifampin-sensitive Staphylococcus aureus CB190 harboring rpo BH481D mutant gene by broth microdilution method; assay type: functional; in short: as §1
[33] = tested on: Staphylococcus aureus; test: Antimicrobial activity against rifampin-sensitive Staphylococcus aureus CB190 harboring rpoB H472 mutant gene by broth microdilution method; assay type: functional; in short: as §1
[34] = tested on: Staphylococcus aureus; test: Antimicrobial activity against rifampin-sensitive Staphylococcus aureus CB190 harboring rpoB D471Y mutant gene by broth microdilution method; assay type: functional; in short: as §1
[35] = tested on: Staphylococcus aureus; test: Antimicrobial activity against rifampin-sensitive Staphylococcus aureus CB190 harboring rpoB E473 mutant gene by broth microdilution method; assay type: functional; in short: as §1
[36] = tested on: Staphylococcus aureus; test: Antimicrobial activity against rifampin-sensitive Staphylococcus aureus CB190 harboring rpoB H481N mutant gene by broth microdilution method; assay type: functional; in short: as §1
[37] = tested on: Staphylococcus aureus; test: Antimicrobial activity against rifampin-sensitive Staphylococcus aureus CB190 harboring rpoB N474K mutant gene by broth microdilution method; assay type: functional; in short: as §1
[38] = tested on: Staphylococcus aureus; test: Antimicrobial activity against rifampin-sensitive Staphylococcus aureus CB190 harboring rpoB A477V mutant gene by broth microdilution method; assay type: functional; in short: as §1
[39] = tested on: Staphylococcus aureus; test: Antimicrobial activity against rifampin-sensitive Staphylococcus aureus CB190 harboring rpoB D471G mutant gene by broth microdilution method; assay type: functional; in short: as §1
[40] = tested on: Staphylococcus aureus; test: Antimicrobial activity against Staphylococcus aureus CB1947 harboring rpoB H481Y, gyrA S84L, E697 deficient gyrA, parC G167V mutant genes selected after CBR-2092 exposure for 20 days; settings: CB1947, 480 h
[41] = tested on: Staphylococcus aureus; test: Antimicrobial activity against Staphylococcus aureus CB814 harboring […] and parC S80F mutant genes; assay type: functional
[42] = tested on: Staphylococcus aureus; test: Antimicrobial activity against Staphylococcus aureus CB815 harboring rpoB H481Y, gyrA […] and parC S80F mutant genes; assay type: functional

Work on `C[C@H]1COc2c(N3CCN(C)CC3)c(F)cc3c(=O)c(C(=O)O)cn1c23.C[C@H]1COc2c(N3CCN(C)CC3)c(F)cc3c(=O)c(C(=O)O)cn1c23.O` [LEVOFLOXACIN] yielded an MIC [1] of 0.25 µg/mL, an MIC [2] of 0.25 µg/mL and an MIC [3] of 1 µg/mL. It also gave an MIC [4] of 8 µg/mL, an MIC [5] of 0.25 µg/mL and an MIC [6] of 0.25 µg/mL. The MIC [7] was 1 µg/mL and the MIC [8] was 8 µg/mL.

Compound `O=C(O)c1cn(C2CC2)c2cc(N3CCNCC3)c(F)cc2c1=O` [CIPROFLOXACIN] has an MIC [9] of 8 µg/mL (≈ 24.1 µM), an MIC [10] of 64 µg/mL (≈ 193 µM) and an MIC [11] of 0.25 µg/mL (≈ 0.754 µM). The MIC [12] was 64 µg/mL (≈ 193 µM), the MIC [13] was 64 µg/mL (≈ 193 µM) and the MIC [14] was 64 µg/mL (≈ 193 µM). It also gave a CC50 [15] of 0.4 µM, a CC50 [16] of 31 µM and a CC50 [17] of 4.6 µM. The CC50 [18] was greater than 150 µM, the MIC [1] was 0.25 µg/mL (≈ 0.754 µM) and the MIC [2] was 0.25 µg/mL (≈ 0.754 µM). It also gave an MIC [3] of 2 µg/mL (≈ 6.04 µM), an MIC [5] of 0.25 µg/mL (≈ 0.754 µM) and an MIC [6] of 0.25 µg/mL (≈ 0.754 µM). The Activity [19] was “Active”, the Activity [20] was “Active” and the Activity [21] was “Active”. For the same compound, the Activity [22] was “Active”, the Activity [23] was “Active” and the Activity [24] was “inactive”. The Activity [25] was “inactive”, the Activity [26] was “inactive” and the Activity [27] was “inactive”. It also gave an MIC [28] of 0.25 µg/mL (≈ 0.754 µM), an MIC [29] of 0.25 µg/mL (≈ 0.754 µM) and an MIC [30] of 0.25 µg/mL (≈ 0.754 µM). The MIC [31] was 0.25 µg/mL (≈ 0.754 µM), the MIC [32] was 0.25 µg/mL (≈ 0.754 µM) and the MIC [33] was 0.25 µg/mL (≈ 0.754 µM). It also gave an MIC [34] of 0.5 µg/mL (≈ 1.51 µM), an MIC [35] of 0.25 µg/mL (≈ 0.754 µM) and an MIC [36] of 0.25 µg/mL (≈ 0.754 µM). For the same compound, the MIC [37] was 0.25 µg/mL (≈ 0.754 µM), the MIC [38] was 0.25 µg/mL (≈ 0.754 µM) and the MIC [39] was 0.25 µg/mL (≈ 0.754 µM). The MIC [7] was 2 µg/mL (≈ 6.04 µM) and the MIC [40] was 2 µg/mL (≈ 6.04 µM).

`CCBr` [BROMOETHANE] showed an MIC [9] of 2 µg/mL (≈ 18.4 µM), an MIC [11] of 4 µg/mL (≈ 36.7 µM) and an MIC [41] of 4 µg/mL (≈ 36.7 µM). The MIC [12] was 4 µg/mL (≈ 36.7 µM), the MIC [42] was 4 µg/mL (≈ 36.7 µM) and the MIC [13] was 4 µg/mL (≈ 36.7 µM). For the same compound, the MIC [14] was 4 µg/mL (≈ 36.7 µM) and the MIC [40] was 4 µg/mL (≈ 36.7 µM).
